Data taken from ChEMBL document CHEMBL3272176, “Nucleic acids. 16. Orally active derivatives of ara-cytidine” (1976).

Columns and labels:
L1210 [1] = assay: Antitumor activity against mouse L1210 cells allografted in mouse assessed as increase in life span at 100 umol/kg/day, po using 0.01 N HCl vehicle for 5 days 24 hrs after tumor inoculation; type: functional
Method in brief: (§1)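 Mice were inoculated ip on day 0 with 1×10^6 L1210 cells each. Dosing started 24 h later, once daily for 5 days, in groups of eight. Survival was recorded to the nearest day. %ILS was calculated from median survival of treated vs control groups, with ≥25% counted as significant. For the plain-saline and HCl vehicles, compound was first wetted with a few drops of ethanol (<5% v/v).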

L1210 [2] = assay: Antitumor activity against mouse L1210 cells allografted in mouse assessed as increase in life span at 200 umol/kg/day, po using 0.01 N HCl vehicle for 5 days 24 hrs after tumor inoculation; type: functional; method in brief: as §1
L1210 [3] = assay: Antitumor activity against mouse L1210 cells allografted in mouse assessed as increase in life span at 400 umol/kg/day, po using 0.01 N HCl vehicle for 5 days 24 hrs after tumor inoculation; type: functional; method in brief: as §1
Rattus norvegicus [4] = assay: Immunosuppression in experimental allergic encephalomyelitis rat model administered po for days 1 to 13 measured on day 17
Rattus norvegicus [5] = assay: Immunosuppression activity in experimental allergic encephalomyelitis rat model administered po for days 1 to 13 measured on day 14
Rattus norvegicus [6] = assay: Immunosuppression activity in rat assessed as reduction of adjuvant-induced acute inflammation administered po twice daily on days 0 to 14
Rattus norvegicus [7] = assay: Immunosuppression activity in rat assessed as reduction of adjuvant-induced polyarthritis administered po twice daily on days 0 to 14 measured on day 21
Rattus norvegicus [8] = assay: Immunosuppression activity in rat assessed as reduction of adjuvant-induced polyarthritis administered po twice daily for days 0 to 14 measured on day 15
L1210 [9] = assay: Antitumor activity against mouse L1210 cells allografted in mouse assessed as increase in life span at 100 umol/kg/day, po using saline vehicle for 5 days 24 hrs after tumor inoculation; type: functional; method in brief: as §1
L1210 [10] = assay: Antitumor activity against mouse L1210 cells allografted in mouse assessed as increase in life span at 200 umol/kg/day, po using saline vehicle for 5 days 24 hrs after tumor inoculation; type: functional; method in brief: as §1
L1210 [11] = assay: Antitumor activity against mouse L1210 cells allografted in mouse assessed as increase in life span at 400 umol/kg/day, po using saline vehicle for 5 days 24 hrs after tumor inoculation; type: functional; method in brief: as §1
L1210 [12] = assay: Antitumor activity against mouse L1210 cells allografted in mouse assessed as increase in life span at 100 umol/kg/day, po using 0.1 N HCl vehicle for 5 days 24 hrs after tumor inoculation; type: functional; method in brief: as §1
L1210 [13] = assay: Antitumor activity against mouse L1210 cells allografted in mouse assessed as increase in life span at 200 umol/kg/day, po using 0.1 N HCl vehicle for 5 days 24 hrs after tumor inoculation; type: functional; method in brief: as §1
L1210 [14] = assay: Antitumor activity against mouse L1210 cells allografted in mouse assessed as increase in life span at 400 umol/kg/day, po using 0.1 N HCl vehicle for 5 days 24 hrs after tumor inoculation; type: functional; method in brief: as §1
L1210 [15] = assay: Antitumor activity against mouse L1210 cells allografted in mouse assessed as increase in life span at 100 umol/kg/day, po using 0.9% (W/V) aqueous NaCl vehicle for 5 days 24 hrs after tumor inoculation; type: functional; method in brief: as §1
L1210 [16] = assay: Antitumor activity against mouse L1210 cells allografted in mouse assessed as increase in life span at 200 umol/kg/day, po using 0.9% (W/V) aqueous NaCl vehicle for 5 days 24 hrs after tumor inoculation; type: functional; method in brief: as §1
L1210 [17] = assay: Antitumor activity against mouse L1210 cells allografted in mouse assessed as increase in life span at 400 umol/kg/day, po using 0.9% (W/V) aqueous NaCl vehicle for 5 days 24 hrs after tumor inoculation; type: functional; method in brief: as §1
L1210 [18] = assay: Antitumor activity against mouse L1210 cells allografted in mouse assessed as increase in life span at 100 umol/kg/day, po using 0.9% (W/V) aqueous NaCl vehicle for 5 days 24 hrs after tumor inoculation in presence of THU 10 mg/kg/day on days 1 to 5; type: functional; method in brief: as §1
L1210 [19] = assay: Antitumor activity against mouse L1210 cells allografted in mouse assessed as increase in life span at 200 umol/kg/day, po using 0.9% (W/V) aqueous NaCl vehicle for 5 days 24 hrs after tumor inoculation in presence of THU 10 mg/kg/day on days 1 to 5; type: functional; method in brief: as §1
L1210 [20] = assay: Antitumor activity against mouse L1210 cells allografted in mouse assessed as increase in life span at 100 umol/kg/day, ip using 0.9% (W/V) aqueous NaCl vehicle for 5 days 24 hrs after tumor inoculation; type: functional; method in brief: as §1
L1210 [21] = assay: Antitumor activity against mouse L1210 cells allografted in mouse assessed as increase in life span at 200 umol/kg/day, ip using 0.9% (W/V) aqueous NaCl vehicle for 5 days 24 hrs after tumor inoculation; type: functional; method in brief: as §1
L1210 [22] = assay: Antitumor activity against mouse L1210 cells allografted in mouse assessed as increase in life span at 400 umol/kg/day, ip using 0.9% (W/V) aqueous NaCl vehicle for 5 days 24 hrs after tumor inoculation; type: functional; method in brief: as §1
L1210 [23] = assay: Antitumor activity against mouse L1210 cells allografted in mouse assessed as increase in life span at 400 umol/kg/day, po using 0.9% (W/V) aqueous NaCl vehicle for 5 days 24 hrs after tumor inoculation in presence of THU 10 mg/kg/day on days 1 to 5

| Compound | inhibition (INH) (Rattus norvegicus [4]) | inhibition (INH) (Rattus norvegicus [5]) | inhibition (INH) (Rattus norvegicus [6]) | inhibition (INH) (Rattus norvegicus [7]) | inhibition (INH) (Rattus norvegicus [8]) | ILS at 100 µmol/kg (L1210 [15]) | ILS at 200 µmol/kg (L1210 [16]) | ILS at 400 µmol/kg (L1210 [17]) | also measured |
| --- | --- | --- | --- | --- | --- | --- | --- | --- | --- |
| CCCCCCCCCCCCCCCC(=O)OC[C@H]1O[C@@H](n2ccc(N)nc2=O)[C@@H](O)[C@@H]1O.Cl | 13.2% | 8.1% | 13% | 6% | 11% |  |  |  | ILS at 100 µmol/kg (L1210 [1]): 46%; ILS at 200 µmol/kg (L1210 [2]): 69%; ILS at 400 µmol/kg (L1210 [3]): 92% |
| Cl.Nc1ccn([C@@H]2O[C@H](COC(=O)c3ccccc3)[C@@H](O)[C@@H]2O)c(=O)n1 | 0% | 0% | 15% | 20% | 47% |  |  |  | ILS at 100 µmol/kg (L1210 [9]): 15%; ILS at 200 µmol/kg (L1210 [10]): 31%; ILS at 400 µmol/kg (L1210 [11]): 62% |
| Cl.Nc1ccn([C@@H]2O[C@H](COC(=O)C34CC5CC(CC(C5)C3)C4)[C@@H](O)[C@@H]2O)c(=O)n1 | 7.9% | 5.4% | 4% | 28% | 31% |  |  |  | ILS at 100 µmol/kg (L1210 [12]): 46%; ILS at 200 µmol/kg (L1210 [13]): 77%; ILS at 400 µmol/kg (L1210 [14]): 130% |
| CCCCCCCCCCCCCCCC(=O)OC[C@H]1O[C@@H](n2ccc(NC(=O)[C@H](CCCNC(=N)N)NC(=O)CNC(=O)OC(C)(C)C)nc2=O)[C@@H](O)[C@@H]1O.Cl | 10.5% | 35.1% | 6% |  |  | 30% | 44% | 110% |  |
| CC(C)(C)OC(=O)NCC(=O)N[C@@H](CCCNC(=N)N)C(=O)Nc1ccn([C@@H]2O[C@H](COC(=O)c3ccccc3)[C@@H](O)[C@@H]2O)c(=O)n1.Cl | 5.3% | 13.5% | 9% | 35% | 52% | 14% | 21% | 43% |  |
| CC(C)(C)OC(=O)NCC(=O)N[C@@H](CCCNC(=N)N)C(=O)Nc1ccn([C@@H]2O[C@H](COC(=O)C34CC5CC(CC(C5)C3)C4)[C@@H](O)[C@@H]2O)c(=O)n1.Cl | 10.5% | 5.4% | 1% | 18% | 50% | 21% | 43% | 93% |  |
| Cl.Nc1ccn([C@@H]2O[C@H](COC(=O)c3cccnc3)[C@@H](O)[C@@H]2O)c(=O)n1 |  |  | 4% | 0% | 0% |  |  |  | ILS at 100 µmol/kg (L1210 [1]): 31%; ILS at 200 µmol/kg (L1210 [2]): 46%; ILS at 400 µmol/kg (L1210 [3]): 69% |
| Cl.Nc1ccn([C@@H]2O[C@H](COC(=O)C3CC4CCN3CC4)[C@@H](O)[C@@H]2O)c(=O)n1 (stereo not given in full) |  |  | -2% | 0% | 5% |  |  |  | ILS at 100 µmol/kg (L1210 [9]): 8%; ILS at 200 µmol/kg (L1210 [10]): 0%; ILS at 400 µmol/kg (L1210 [11]): 15% |
| Nc1ccn([C@@H]2O[C@H](CO)[C@@H](O)[C@@H]2O)c(=O)n1 [CYTARABINE] |  |  | -4% | 7% | 20% | 15% | 38% | 62% | ILS (L1210 [18]): 62%; ILS (L1210 [19]): 92%; ILS at 100 µmol/kg (L1210 [20]): 69%; ILS at 200 µmol/kg (L1210 [21]): 100%; ILS at 400 µmol/kg (L1210 [22]): 131%; ILS (L1210 [23]): 138% |
